Source: ChEMBL document CHEMBL1667791, “Opioid bifunctional ligands from morphine and the opioid pharmacophore Dmt-Tic” (Eur J Med Chem, 2011)
Activity calls are given as the source filed them. The calls are words filed in the database; no cut-off is given here.

Assays:
[1] = target: T1, Kappa-type opioid receptor (Homo sapiens, UniProt P41145); experiment: Agonist activity at human kappa opioid receptor expressed in CHO cells by [35S]GTPgammaS binding assay relative to control; type: functional, cell-based
T1 sequence (P41145 whole entry): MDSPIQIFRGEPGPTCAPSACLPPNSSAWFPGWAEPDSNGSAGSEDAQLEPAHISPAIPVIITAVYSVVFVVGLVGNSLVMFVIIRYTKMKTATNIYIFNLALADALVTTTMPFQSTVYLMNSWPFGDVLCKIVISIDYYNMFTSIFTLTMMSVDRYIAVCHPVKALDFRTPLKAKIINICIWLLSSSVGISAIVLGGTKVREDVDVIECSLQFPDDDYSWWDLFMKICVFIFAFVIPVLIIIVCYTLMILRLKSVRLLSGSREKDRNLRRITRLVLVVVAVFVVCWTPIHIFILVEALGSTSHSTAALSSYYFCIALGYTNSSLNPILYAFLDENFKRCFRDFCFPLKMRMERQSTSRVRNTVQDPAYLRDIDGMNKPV
Procedure, shortened: (§1)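 [35S]GTPγS binding (0.080 nM final) on membranes from CHO cells stably expressing human δ (10 μg), μ (7.5 μg) or κ (15 μg) receptors. Twelve compound concentrations were tested in 50 mM Tris-HCl pH 7.4 with 3 mM MgCl2, 0.2 mM EGTA, 3 μM GDP and 100 mM NaCl, for 60 min at 30 °C. Nonspecific binding was set with 10 μM GTPγS. Samples were filtered and counted. Emax was taken relative to basal (0%). Values are mean ± S.E.M., ≥3 experiments in triplicate.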

[2] = target: T2, Mu-type opioid receptor (Homo sapiens, UniProt P35372); experiment: Antagonist activity at human mu opioid receptor expressed in CHO cells assessed as inhibition of DAMGO-induced [35S]GTPgammaS binding relative to control; type: functional, cell-based
T2 sequence (P35372 whole entry): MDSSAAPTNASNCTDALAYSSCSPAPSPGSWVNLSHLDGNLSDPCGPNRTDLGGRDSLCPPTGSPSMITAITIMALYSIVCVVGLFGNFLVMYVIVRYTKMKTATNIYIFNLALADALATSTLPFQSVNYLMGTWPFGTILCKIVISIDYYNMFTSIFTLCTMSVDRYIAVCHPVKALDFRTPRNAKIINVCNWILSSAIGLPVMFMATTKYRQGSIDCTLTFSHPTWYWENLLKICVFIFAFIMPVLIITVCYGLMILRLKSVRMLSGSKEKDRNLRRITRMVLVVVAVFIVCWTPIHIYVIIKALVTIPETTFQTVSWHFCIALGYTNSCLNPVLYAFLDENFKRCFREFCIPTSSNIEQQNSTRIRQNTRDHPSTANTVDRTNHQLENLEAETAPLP
Procedure, shortened: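 Human μ-receptor CHO membranes (7.5 μg) were incubated with twelve compound concentrations plus 200 nM DAMGO and 0.080 nM [35S]GTPγS. Nonspecific binding was set with 10 μM GTPγS. Read by filtration and scintillation counting.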

[3] = target: T1, Kappa-type opioid receptor; experiment: Antagonist activity at human kappa opioid receptor expressed in CHO cells assessed as inhibition of […]-induced [35S]GTPgammaS binding; type: functional, cell-based
[4] = target: T3, Delta-type opioid receptor (Homo sapiens, UniProt P41143); experiment: Agonist activity at human delta opioid receptor expressed in CHO cells by [35S]GTPgammaS binding assay relative to control; type: functional, cell-based; procedure, shortened: as §1
T3 sequence (P41143 whole entry): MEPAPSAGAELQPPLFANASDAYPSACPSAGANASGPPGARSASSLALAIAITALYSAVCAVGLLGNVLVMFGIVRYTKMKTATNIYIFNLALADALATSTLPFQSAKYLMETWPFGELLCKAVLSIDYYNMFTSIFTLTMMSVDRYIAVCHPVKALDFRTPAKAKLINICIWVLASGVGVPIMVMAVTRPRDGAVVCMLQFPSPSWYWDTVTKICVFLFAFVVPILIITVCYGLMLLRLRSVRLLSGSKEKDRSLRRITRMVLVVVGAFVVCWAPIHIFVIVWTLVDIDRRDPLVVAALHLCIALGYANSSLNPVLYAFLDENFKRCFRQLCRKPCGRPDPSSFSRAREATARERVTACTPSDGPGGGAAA

[5] = target: T1, Kappa-type opioid receptor; experiment: Displacement of [3H]U69593 from human kappa opioid receptor expressed in CHO cells after 60 mins by scintillation counting; type: cell-based
[6] = organism: Homo sapiens; experiment: Selectivity ratio of Ki for human mu opioid receptor to Ki for human delta opioid receptor
[7] = target: T2, Mu-type opioid receptor; experiment: Displacement of [3H]DAMGO from human mu opioid receptor expressed in CHO cells after 60 mins by scintillation counting; type: cell-based
[8] = target: T3, Delta-type opioid receptor; experiment: Antagonist activity at human delta opioid receptor expressed in CHO cells assessed as inhibition of […]-induced [35S]GTPgammaS binding relative to control; type: functional, cell-based
[9] = target: T2, Mu-type opioid receptor; experiment: Agonist activity at human mu opioid receptor expressed in CHO cells by [35S]GTPgammaS binding assay relative to control; type: functional, cell-based; procedure, shortened: as §1
[10] = target: T3, Delta-type opioid receptor; experiment: Antagonist activity at human delta opioid receptor expressed in CHO cells assessed as inhibition of […]-induced [35S]GTPgammaS binding; type: functional, cell-based
[11] = target: T2, Mu-type opioid receptor; experiment: Antagonist activity at human mu opioid receptor expressed in CHO cells assessed as inhibition of DAMGO-induced [35S]GTPgammaS binding; type: functional, cell-based
[12] = organism: Homo sapiens; experiment: Selectivity ratio of Ki for human kappa opioid receptor to Ki for human mu opioid receptor
[13] = target: T3, Delta-type opioid receptor; experiment: Displacement of [3H]naltrindole from human delta opioid receptor expressed in CHO cells after 3 hrs by scintillation counting; type: cell-based
[14] = target: T1, Kappa-type opioid receptor; experiment: Antagonist activity at human kappa opioid receptor expressed in CHO cells assessed as inhibition of […]-induced [35S]GTPgammaS binding relative to control; type: functional, cell-based
[15] = organism: Homo sapiens; experiment: Selectivity ratio of Ki for human kappa opioid receptor to Ki for human delta opioid receptor

Compound | Emax [1] [%] | Imax [2] [%] | IC50 [3] [nM] | Emax [4] [%] | Ki [5] [nM] | Ratio Ki [6] | Ki [7] [nM] | Imax [8] [%] | Emax [9] [%] | IC50 [10] [nM] | IC50 [11] [nM] | Ratio Ki [12] | Ki [13] [nM] | Imax [14] | Ratio Ki [15]
Cc1cc(O)cc(C)c1C[C@@H](C(=O)N1Cc2ccccc2C[C@H]1C(=O)OC1=C2O[C@H]3[C@@H](O)C=C[C@H]4[C@H]5CC(C=C1)C2[C@]43CCN5C)N(C)C (stereo partly drawn) | 2.6 | 97 | 3100 | -4.9 | 12 | 1.5 | 1.1 | 120 | 0.43 | 1.7 | 13 | 11 | 1.6 | 99% | 7.5
Cc1cc(O)cc(C)c1C[C@@H](C(=O)N1Cc2ccccc2C[C@H]1C(=O)NCCC(=O)O)N(C)C | – | – | – | – | – | – | – | – | – | – | – | > 2.2 | – | – | –
Cc1cc(O)cc(C)c1C[C@@H](C(=O)N1Cc2ccccc2C[C@H]1C(=O)O)N(C)C | – | – | – | – | – | – | – | – | – | – | – | > 4.3 | – | – | > 3740
Cc1cc(O)cc(C)c1C[C@@H](C(=O)N1Cc2ccccc2C[C@H]1C(=O)NCCC(=O)OC1=C2O[C@H]3[C@@H](O)C=C[C@H]4[C@H]5CC(C=C1)C2[C@]43CCN5C)N(C)C (stereo partly drawn) | 41 | 69 | – | – | – | – | – | 120 | 14 | – | – | – | – | inactive | –
